Laboratory results reported in ChEMBL document CHEMBL4622955, “Phenyltriazole-functionalized sulfamate inhibitors targeting tyrosyl- or isoleucyl-tRNA synthetase” (Bioorg Med Chem, 2020).
The source made the active and inactive calls.

Legend:
[1] = target: Isoleucine--tRNA ligase (Escherichia coli K-12) (UniProt P00956); experiment: (§1) Inhibition of Escherichia coli BL21(DE3) ileRS overexpressed in Escherichia coli Rosetta2(DE3) assessed as reduction in tRNA aminoacylation at 1 uM preincubated with enzyme and substrate for 10 mins prior to ATP addition using 14C-labeled isoleucine and tRNA as substrate by liquid scintillation counting method
Sequence of Isoleucine--tRNA ligase (Escherichia coli K-12) (P00956 whole entry): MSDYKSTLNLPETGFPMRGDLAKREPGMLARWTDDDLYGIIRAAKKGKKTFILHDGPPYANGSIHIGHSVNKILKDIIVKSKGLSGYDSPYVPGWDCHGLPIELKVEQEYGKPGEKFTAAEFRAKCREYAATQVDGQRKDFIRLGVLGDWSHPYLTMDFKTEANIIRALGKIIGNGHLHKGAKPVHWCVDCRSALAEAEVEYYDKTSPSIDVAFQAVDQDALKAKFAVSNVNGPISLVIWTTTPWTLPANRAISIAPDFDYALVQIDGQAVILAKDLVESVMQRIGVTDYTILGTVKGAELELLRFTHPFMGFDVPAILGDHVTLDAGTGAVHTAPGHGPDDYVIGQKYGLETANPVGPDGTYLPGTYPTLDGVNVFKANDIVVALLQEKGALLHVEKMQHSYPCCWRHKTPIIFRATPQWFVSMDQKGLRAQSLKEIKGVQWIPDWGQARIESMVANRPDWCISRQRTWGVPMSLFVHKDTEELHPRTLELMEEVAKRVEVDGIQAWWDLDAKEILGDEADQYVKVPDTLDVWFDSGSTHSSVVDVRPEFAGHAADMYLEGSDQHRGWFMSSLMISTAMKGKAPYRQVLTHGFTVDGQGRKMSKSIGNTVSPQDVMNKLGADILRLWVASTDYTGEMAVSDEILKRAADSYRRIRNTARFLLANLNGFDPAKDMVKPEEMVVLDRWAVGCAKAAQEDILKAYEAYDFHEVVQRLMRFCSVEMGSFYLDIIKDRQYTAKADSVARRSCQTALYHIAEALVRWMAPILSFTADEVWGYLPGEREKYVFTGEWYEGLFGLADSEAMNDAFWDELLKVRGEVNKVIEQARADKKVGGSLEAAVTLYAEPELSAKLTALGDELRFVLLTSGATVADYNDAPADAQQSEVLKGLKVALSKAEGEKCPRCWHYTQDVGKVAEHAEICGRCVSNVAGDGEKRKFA
In short: (§2)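 Radiolabeled aminoacylation with 10 nM IleRS, 25 μM 14C-isoleucine, 500 μM ATP and total E. coli tRNA at 2 mg/mL final. Activity normalized to enzyme without inhibitor. Triplicate measurements.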

[2] = tested on: Candida albicans; experiment: Antimicrobial activity against Candida albicans at 64 uM by resazurin dye based assay; assay type: functional, organism-based
[3] = target: Isoleucine--tRNA ligase (Escherichia coli K-12, UniProt P00956); experiment: as §1, with “aminoacylation” for “aminoacylation at 1 uM”; conditions: read-out: Ki(app); in short: as §2
Sequence of Isoleucine--tRNA ligase (P00956 whole entry): as above

[4] = tested on: Escherichia coli; experiment: Antimicrobial activity against Escherichia coli at 64 uM by resazurin dye based assay; assay type: functional, organism-based
[5] = tested on: Staphylococcus aureus; experiment: Antimicrobial activity against Staphylococcus aureus at 64 uM by resazurin dye based assay; assay type: functional, organism-based
[6] = target: Isoleucine--tRNA ligase (Escherichia coli K-12) (UniProt P00956); experiment: as §1, with “at 0.5” for “at 1”; in short: as §2
[7] = tested on: Mycobacterium tuberculosis; experiment: Antimicrobial activity against Mycobacterium tuberculosis at 64 uM by resazurin dye based assay; assay type: functional, organism-based
In short: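 Non-pathogenic Mycobacterium tuberculosis strain, part of a broader antimicrobial panel; compounds tested up to a maximum concentration of 64 μM.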

[8] = target: T1, Tyrosine--tRNA ligase (Escherichia coli (strain K12)) (UniProt P0AGJ9); experiment: as §1, with “BL21(DE3) TyrRS” for “BL21(DE3) ileRS”, “at 5” for “at 1”, “14C-labeled tyrosine” for “14C-labeled isoleucine”
T1 sequence (whole entry): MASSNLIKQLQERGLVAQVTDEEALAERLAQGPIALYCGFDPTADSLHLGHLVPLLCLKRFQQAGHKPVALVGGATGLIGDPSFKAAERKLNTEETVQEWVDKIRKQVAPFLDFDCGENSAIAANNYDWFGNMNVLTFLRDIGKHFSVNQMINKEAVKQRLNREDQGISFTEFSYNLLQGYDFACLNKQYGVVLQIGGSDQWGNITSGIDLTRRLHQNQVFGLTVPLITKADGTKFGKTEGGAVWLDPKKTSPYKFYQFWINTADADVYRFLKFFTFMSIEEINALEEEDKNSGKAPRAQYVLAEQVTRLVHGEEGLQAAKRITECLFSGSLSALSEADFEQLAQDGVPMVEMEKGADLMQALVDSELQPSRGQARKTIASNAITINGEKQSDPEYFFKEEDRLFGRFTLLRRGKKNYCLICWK
In short: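 TyrRS counterpart of the radiolabeled aminoacylation assay, with test compounds at 5 μM.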

CC[C@H](C)[C@H](N)C(=O)NS(=O)(=O)OC[C@H]1OC[C@@H](CCCn2cc(-c3ccccc3)nn2)[C@H](O)[C@@H]1O
88 nM: Ki [3]
active: inhibition [1] | inhibition [6]
inactive: Activity [2] | Activity [4] | Activity [5] | Activity [7]

CC[C@H](C)[C@H](N)C(=O)NS(=O)(=O)OC[C@H]1OC[C@@H](OCCn2cc(-c3ccccc3)nn2)[C@H](O)[C@@H]1O
active: inhibition [1] | inhibition [6]
114 nM: Ki [3]
inactive: Activity [2] | Activity [4] | Activity [5] | Activity [7]

N[C@@H](Cc1ccc(O)cc1)C(=O)NS(=O)(=O)OC[C@H]1OC[C@@H](CCn2cc(-c3ccccc3)nn2)[C@H](O)[C@@H]1O
inactive: Activity [2] | Activity [4] | Activity [5] | Activity [7] | inhibition [8]

N[C@@H](Cc1ccc(O)cc1)C(=O)NS(=O)(=O)OC[C@H]1OC[C@@H](OCCn2cc(-c3ccccc3)nn2)[C@H](O)[C@@H]1O
inactive: Activity [2] | Activity [4] | Activity [5] | Activity [7] | inhibition [8]

CC[C@H](C)[C@H](N)C(=O)NS(=O)(=O)OC[C@H]1OC[C@@H](CCn2cc(-c3ccccc3)nn2)[C@H](O)[C@@H]1O
active: inhibition [1]
inactive: Activity [2] | Activity [4] | Activity [5] | Activity [7]

N[C@@H](Cc1ccc(O)cc1)C(=O)NS(=O)(=O)OC[C@H]1OC[C@@H](CCn2nnc(-c3ccccc3)n2)[C@H](O)[C@@H]1O
inactive: Activity [2] | Activity [4] | Activity [5] | Activity [7] | inhibition [8]

CC[C@H](C)[C@H](N)C(=O)NS(=O)(=O)OC[C@H]1OC[C@@H](CCn2nnc(-c3ccccc3)n2)[C@H](O)[C@@H]1O
active: inhibition [1]
inactive: Activity [2] | Activity [4] | Activity [5] | Activity [7]
